ChEMBL document CHEMBL4706680, “Small-Molecule HSP27 Inhibitor Abolishes Androgen Receptors in Glioblastoma” (J Med Chem, 2021)
The source made the active and inactive calls. The rule behind the calls is not given here.

Assays:
[1] = target: Heat shock protein beta-1 (Homo sapiens) (UniProt P04792); experiment: Inhibition of HSP27 in human U87 cells assessed as downregulation of androgen receptor by Western blot analysis; format: cell-based; settings: dose 25-100 nM
Procedure, shortened: (§1)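 Cells were treated in six-well plates (with or without MG132 where stated), then lysed in RIPA with protease inhibitors. 50 μg protein was run on 10% SDS-PAGE and transferred to PVDF. Membranes were blocked in 5% milk/TBS-T, probed with AR or AR-V7 antibodies overnight at 4 °C, and detected by chemiluminescence. Densitometry was used; n = 3.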

Mus musculus [2] = experiment: In vivo inhibition of HSP27 in human U87 cells xenografted in NCR nude mouse assessed as reduction in AR expression level in tumors at 20 mg/kg, po administered thrice weekly for 14 days by Western blot analysis; format: functional, organism-based; settings: time 14.0 day
Procedure, shortened: (§2)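 Tumors from U87 flank xenografts in male nude mice dosed at 20 mg/kg IP or orally three times weekly for 14 days. The two tumors of each mouse were pooled and homogenized in RIPA with protease inhibitors and PMSF. AR was then measured by western blot; n = 4.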

[3] = target: Heat shock protein beta-1 (Homo sapiens) (UniProt P04792); experiment: Inhibition of HSP27 in human U87 cells assessed as induction of AR degradation at 25 to 100 nM by Western blot analysis; format: cell-based; settings: dose 25-100 nM; procedure, shortened: as §1
[4] = Toxicity in NCR nude mouse xenografted with human U87 cells assessed as change in body weight at 20 mg/kg, ip administered thrice weekly for 14 days; format: organism-based; settings: in vivo, 336 h, time 14 day
Procedure, shortened: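 Male NCRNU nude mice, 5–6 weeks old, were given 5 × 10^6 U87 cells in 100 μL sterile PBS, injected subcutaneously into the left and right flanks. Dosing was 20 mg/kg in PBS, three times weekly for 14 days, with a DMSO vehicle group. Body weight was recorded three times weekly. Results are mean ± SD, n = 4 mice per group.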

[5] = target: T1, Androgen receptor (Homo sapiens) (UniProt P10275); experiment: Inhibition of AR transcriptional activity in human U87 cells assessed as reduction in AR mRNA expression at 25 nM incubated for 12 hrs by qRT-PCR analysis; format: cell-based
T1 sequence (whole entry): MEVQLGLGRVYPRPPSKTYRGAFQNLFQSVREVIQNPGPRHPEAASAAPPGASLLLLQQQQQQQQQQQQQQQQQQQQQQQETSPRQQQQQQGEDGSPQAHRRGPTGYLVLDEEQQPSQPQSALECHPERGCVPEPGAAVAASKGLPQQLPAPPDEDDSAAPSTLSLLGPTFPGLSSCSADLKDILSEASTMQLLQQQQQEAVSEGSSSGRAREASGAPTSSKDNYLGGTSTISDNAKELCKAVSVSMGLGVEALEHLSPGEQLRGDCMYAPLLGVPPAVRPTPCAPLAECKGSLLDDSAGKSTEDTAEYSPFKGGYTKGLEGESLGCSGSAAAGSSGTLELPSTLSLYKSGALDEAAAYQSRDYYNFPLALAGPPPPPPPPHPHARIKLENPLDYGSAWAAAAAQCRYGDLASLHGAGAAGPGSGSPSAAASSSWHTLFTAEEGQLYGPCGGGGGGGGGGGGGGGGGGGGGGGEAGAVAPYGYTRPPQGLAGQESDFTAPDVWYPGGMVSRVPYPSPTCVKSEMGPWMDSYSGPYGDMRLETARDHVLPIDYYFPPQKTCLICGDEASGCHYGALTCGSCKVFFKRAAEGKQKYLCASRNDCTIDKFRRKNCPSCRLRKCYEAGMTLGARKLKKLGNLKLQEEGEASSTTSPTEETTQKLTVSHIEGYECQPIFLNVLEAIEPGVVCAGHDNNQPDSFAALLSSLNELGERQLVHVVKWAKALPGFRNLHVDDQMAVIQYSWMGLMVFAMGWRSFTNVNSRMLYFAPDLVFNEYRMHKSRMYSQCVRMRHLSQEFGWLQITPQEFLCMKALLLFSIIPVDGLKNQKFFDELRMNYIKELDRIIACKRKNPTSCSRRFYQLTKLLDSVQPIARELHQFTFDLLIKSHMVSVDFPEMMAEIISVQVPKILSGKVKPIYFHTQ
Procedure, shortened: (§3)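 T98G and U87 cells, 2 × 10^5 per well, adhered overnight and were treated at 25 nM for 12 h. RNA was extracted with RiboZol and DNase I-treated. AR, PSA and NKX3.1 were measured by real-time PCR, normalized to 18S by 2−ΔΔCt, three replicates per cDNA.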

U-87 MG = experiment: Antitumor activity against human U87 cells xenografted in nude mouse assessed as reduction in tumor size at 20 mg/kg, po administered thrice weekly for 14 days by vernier caliper method; format: functional, organism-based; settings: U-87MG ATCC, time 14.0 day
Procedure, shortened: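 Male NCRNU nude mice, 5–6 weeks, 5 × 10^6 U87 cells in PBS injected subcutaneously into left and right flank (n = 4 mice, 8 tumors per group). Dosing began near 50 mm3: 20 mg/kg in PBS IP or oral, three times weekly for 14 days, vehicle DMSO. Calipers three times weekly, V = 2/3·d1·d2²; tumors weighed after CO2 euthanasia.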

[6] = target: Heat shock protein beta-1 (Homo sapiens) (UniProt P04792); experiment: Inhibition of HSP27 in human T98G cells assessed as induction of AR degradation at 25 to 100 nM by Western blot analysis; format: cell-based; settings: dose 25-100 nM; procedure, shortened: as §1
[7] = target: Heat shock protein beta-1 (Homo sapiens) (UniProt P04792); experiment: Inhibition of HSP27 (unknown origin) chaperone activity assessed as increase in DTT-induced insulin aggregation at 10 uM incubated for 5 mins in absence of alpha-crystallin followed by addition of DTT and measured for 2 hrs for every 3 mins by microplate reader analysis; settings: time 125.0 min
Procedure, shortened: (§4)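 Insulin aggregation assay in PBS at 10 μM, 0.1% DMSO. Insulin stock 1 mg/mL with or without α-crystallin stock 5 mg/mL was preincubated 5 min at 37 °C. Aggregation was started with DTT (1 M stock). A400 was read every 3 min for 2 h; three independent experiments, each in triplicate.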

Mus musculus [8] = experiment: In vivo inhibition of HSP27 in human U87 cells xenografted in NCR nude mouse assessed as reduction in AR expression level in tumors at 20 mg/kg, ip administered thrice weekly for 14 days by Western blot analysis; format: functional, organism-based; settings: time 14.0 day; procedure, shortened: as §2
U-251 = experiment: Antiproliferative activity against human U-251 cells assessed as reduction in cell viability incubated for 48 hrs by MTT assay; format: functional, cell-based; settings: U-251, 48 h
Procedure, shortened: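 MTT assay; 3000 cells/well in RPMI 1640 or DMEM with 10% FBS, seeded 24 h, then exposed 48 h to a range of concentrations in DMSO (final ≤0.1%); vehicle controls. MTT 1 mg/mL for 2 h at 37 °C, dye dissolved in DMSO, absorbance 570 nm; eight replicates; IC50 by nonlinear regression.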

U-87MG ATCC = experiment: Downregulation of NKX3.1 mRNA expression in human U87 cells at 25 nM incubated for 12 hrs by qRT-PCR analysis; format: functional, cell-based; procedure, shortened: as §3
[9] = Dissociation constant, pKa of the compound; format: physicochemical
[10] = target: Heat shock protein beta-1 (Homo sapiens) (UniProt P04792); experiment: Inhibition of HSP27 (unknown origin) chaperone activity assessed as increase in DTT-induced insulin aggregation at 10 uM incubated for 5 mins in presence of alpha-crystallin followed by addition of DTT and measured for 2 hrs for every 3 mins by microplate reader analysis; settings: time 125.0 min; procedure, shortened: as §4
[11] = target: T1, Androgen receptor (Homo sapiens); experiment: Inhibition of AR transcriptional activity in human T98G cells assessed as reduction in AR mRNA expression at 25 nM incubated for 12 hrs by qRT-PCR analysis; format: cell-based; procedure, shortened: as §3

Chain of Heat shock protein beta-1 (Homo sapiens) (P04792 whole entry): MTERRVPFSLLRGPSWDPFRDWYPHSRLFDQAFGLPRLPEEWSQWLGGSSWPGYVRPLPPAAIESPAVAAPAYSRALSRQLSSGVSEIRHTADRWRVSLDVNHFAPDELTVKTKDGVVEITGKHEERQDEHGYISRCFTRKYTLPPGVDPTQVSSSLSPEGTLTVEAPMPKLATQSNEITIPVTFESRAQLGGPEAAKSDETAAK

inhibition [1]: Dose-dependent effect | inhibition [3]: Active | inhibition [5]: Active | inhibition [6]: Active | inhibition [7]: inactive | IC50 (U-251): 4 nM | pKa [9]: 8.65 | inhibition [10]: Active | inhibition [11]: Active
Structure (SMILES): COc1ccc(C(=O)Nc2ccc(NS(C)(=O)=O)c(OCc3cc(OC)ccc3OC)c2)cc1
inhibition (Mus musculus [2]): Active | Activity [4]: Non-Toxic | Activity (U-87 MG): Active | inhibition (Mus musculus [8]): Active | inhibition (U-87MG ATCC): Active
